This is an account of results in ChEMBL document CHEMBL1914364, “3-bromohomofascaplysin A, a fascaplysin analogue from a Fijian Didemnum sp. ascidian” (Bioorg Med Chem, 2011).

Data set [1] deals with Plasmodium falciparum. The experiment in a line: Antimalarial activity against chloroquine- and pyrimethamine-resistant Plasmodium falciparum K1. The class given is functional, organism-based.
In data set [2] the test system is Plasmodium falciparum. In words: Antimalarial activity against chloroquine- and mefloquine-resistant Plasmodium falciparum W2-Mef infected in human O-positive erythrocytes after 48 hrs. The class given is functional, organism-based. Summed up: (§1)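 Asynchronous W2-Mef cultures kept at 5% hematocrit in RPMI-1640-based malaria medium. Drugs were diluted in ½ log10 steps from 10 μM to 0.33 nM and grown in triplicate for 48 hr. Cells were stained 40 min with Hoechst 33342, thiazole orange, DiIC1-5 and propidium iodide, then read by flow cytometry; DNA/RNA levels assign ring, trophozoite and schizont stages. IC50 is taken from mean parasite counts relative to drug-free control wells.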

For data set [3], the system named is Plasmodium falciparum. The experiment in a line: Antimalarial activity against chloroquine- and mefloquine-resistant Plasmodium falciparum W2-Mef infected in human O-positive erythrocytes assessed as inhibition of ring-stage parasite growth after 48 hrs. The class given is functional, organism-based. Summed up: as §1
Data set [4] deals with Plasmodium falciparum. In words: Antimalarial activity against chloroquine- and mefloquine-resistant Plasmodium falciparum W2-Mef infected in human O-positive erythrocytes assessed as inhibition of trophozoites growth after 48 hrs. The class given is functional, organism-based. The method, boiled down:
as §1

For data set [5], the system named is Plasmodium falciparum. The experiment in a line: Antimalarial activity against chloroquine- and mefloquine-resistant Plasmodium falciparum W2-Mef infected in human O-positive erythrocytes assessed as inhibition of schizonts growth after 48 hrs. The class given is functional, organism-based. Summed up:
as §1

Another data set deals with L6. The experiment in a line: Cytotoxicity against rat L6 cells. The class given is cell-based.
Data set [6] in a line: Ratio of MIC for rat L6 cells to MIC for Plasmodium falciparum.
The test system of data set [7] is Plasmodium falciparum. In words: Ratio of IC50 for chloroquine- and mefloquine-resistant Plasmodium falciparum W2-Mef trophozoites to IC50 for chloroquine- and mefloquine-resistant Plasmodium falciparum W2-Mef ring-stage parasite. The class given is functional.
Data set [8] relates to Plasmodium falciparum. The experiment in a line: Ratio of IC50 for chloroquine- and mefloquine-resistant Plasmodium falciparum W2-Mef schizonts to IC50 for chloroquine- and mefloquine-resistant Plasmodium falciparum W2-Mef ring-stage parasite. The class given is functional.

pIC50: −log10 of the molar value.

Broadly, the pIC50 is the IC50 on a negative log10 scale, so that one unit is a factor of ten. As to `O=C1c2ccccc2-[n+]2ccc3c([nH]c4ccccc43)c21.[Cl-]` [FASCAPLYSIN CHLORIDE], the pIC50 is 6.80 in the data set with Plasmodium falciparum [1]; 7.32 in the data set on Plasmodium falciparum [2]; 8.11 with Plasmodium falciparum [3]; 6.40 in the data set on Plasmodium falciparum [4]; 7.19 with Plasmodium falciparum [5]. In addition, the Activity in the data set on L6 turned out to be 2.5 µg/mL. Also, the Ratio in data set [6] stood at 50.

As to `CC(=O)C[C@]1(O)c2ccc(Br)cc2-[n+]2ccc3c([nH]c4ccccc43)c21`, the pIC50 was 6.09 in the data set on Plasmodium falciparum [2], 6.24 in the data set on Plasmodium falciparum [3], 5.92 with Plasmodium falciparum [4] and 6.12 with Plasmodium falciparum [5].

For the molecule `CC(=O)C[C@]1(O)c2ccccc2-[n+]2ccc3c([nH]c4ccccc43)c21.[Cl-]` [HOMOFASCAPLYSINE A], the pIC50 in the data set with Plasmodium falciparum [1] is 7.42; with Plasmodium falciparum [2], 6.98; in the data set with Plasmodium falciparum [3] it was 9.26; with Plasmodium falciparum [4], 6.60; with Plasmodium falciparum [5] it was 7.03. For the same molecule, the “Ratio IC50” value in the data set on Plasmodium falciparum [7] was 450; in the data set on Plasmodium falciparum [8] it was 170. Moreover, in the data set with L6, the Activity is 1.1 µg/mL. Also, the Ratio in data set [6] was 50.

In the case of `C[C@@H]1CC[C@H]2[C@@H](C)C(=O)O[C@@H]3O[C@@]4(C)CC[C@@H]1[C@]32OO4` [ARTEMISININ], the pIC50 in the data set on Plasmodium falciparum [2] is 8.20; with Plasmodium falciparum [3] it was 8.23; in the data set with Plasmodium falciparum [4], 8.19; with Plasmodium falciparum [5] it was 8.23.
